Calls of active or inactive are those of the source. Rule as the data show it, unless noted: active = inhibition above about 30%; inactive = the rest.
Columns and labels:
[1] = Her2 expression decrease, cell viability multiplex – SKBR3 breast tumor cells, AlphaScreen, ATP viability, primary screen (AID 461;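 active = Her2 level under about 52% in both replicate screens, with viability over 70% of control, limit read from the data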;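 as to Her2 level: lower value means less Her2 protein in the cells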;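 as to viability: percent of carrier control wells set as 100% viability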); details: SKBR3 Her2 protein level, 18-24 h, measured here: SKBR3 viability, ATP luminescence, at 10 µM
[2] = molecular target: Receptor tyrosine-protein kinase erbB-2 (Homo sapiens) (UniProt P04626); test: as above; details: 18-24 h, at 10 µM, stronger effect = lower value
[3] = reduced viability of SK-BR-3 breast cancer cells – cell-based, 24 h, human, pilot screen (AID 572;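 active = viability at or below 10% of carrier control in both of two separate runs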;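 also: compound exposure lasted between 18 and 24 h rather than exactly 24 h; 100% = carrier-treated control wells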); details: SK-BR-3 viability, CellTiter-Glo luminescence, at 10 µM, stronger effect = lower value
[4] = HUVEC growth inhibition – cell-based, human, primary screen (AID 575;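 active = viability at or below 30% in both replicate assays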;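 also: 100% = median of untreated cell wells with 0.1% DMSO on each plate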); details: HUVEC proliferation, CellTiter-Glo luminescence, 72 h; at 10 µM; stronger effect = lower value
Summary of the method: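 Material: primary human umbilical vein endothelial cells / Schedule: 72 h exposure, 37 °C, 5% CO2, 30 min RT equilibration / Signal: ATP-based CellTiter-Glo luminescent read / Read-out basis: percent of median DMSO-control luminescence / Control set: 32 DMSO-only cell-control wells (high), 32 MePR drug-control wells (low) per plate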

[5] = H69AR cell proliferation blockers – human, duplicate replicates, primary screen (AID 580;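 active = viability at or under a set limit in both replicates, limit being median viability minus 3 SD, cut at about 48% in these data, passing the limit was not always enough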;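 also: 100% = mean luminescence of untreated wells and 0% = no signal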); details: H69AR lung tumor cells viability, ATP luminescence, 72 h; at 10 µM; stronger effect = lower value
[6] = MRP1 drug-resistance reversers in H69AR cells – cell-based, doxorubicin co-treatment, pilot screen (AID 601;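 active = viability loss from added drug above about 55%, and viability with drug at most 40%, in both replicates, limit read from the data, passing the limit was not always enough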); details: CellTiter-Glo, 72 h, at 10 µM; for differential viability (reversal): stronger effect = higher value
[7] = yeast transport mutant growth inhibition pilot in 384-well plates, post-Golgi transport modulator project (AID 636; in the data active = inhibition above about 31%); details: absorbance 615 nm, about 18 h, stronger effect = higher value
[8] = growth suppression of yeast trafficking mutant, preliminary HTS, modulators of trafficking downstream of Golgi apparatus project, 1536-format plate, OD 615 nm (AID 637); details: yeast transport mutant growth, absorbance 615 nm, 18 h; stronger effect = higher value
[9] = H69AR cells + 2 uM doxorubicin, measured here: viability with 2 uM doxorubicin, stronger effect = lower value
[10] = H69AR cells, compound alone cytotoxicity

Sequence of Receptor tyrosine-protein kinase erbB-2 (Homo sapiens) (P04626 whole entry, looked up): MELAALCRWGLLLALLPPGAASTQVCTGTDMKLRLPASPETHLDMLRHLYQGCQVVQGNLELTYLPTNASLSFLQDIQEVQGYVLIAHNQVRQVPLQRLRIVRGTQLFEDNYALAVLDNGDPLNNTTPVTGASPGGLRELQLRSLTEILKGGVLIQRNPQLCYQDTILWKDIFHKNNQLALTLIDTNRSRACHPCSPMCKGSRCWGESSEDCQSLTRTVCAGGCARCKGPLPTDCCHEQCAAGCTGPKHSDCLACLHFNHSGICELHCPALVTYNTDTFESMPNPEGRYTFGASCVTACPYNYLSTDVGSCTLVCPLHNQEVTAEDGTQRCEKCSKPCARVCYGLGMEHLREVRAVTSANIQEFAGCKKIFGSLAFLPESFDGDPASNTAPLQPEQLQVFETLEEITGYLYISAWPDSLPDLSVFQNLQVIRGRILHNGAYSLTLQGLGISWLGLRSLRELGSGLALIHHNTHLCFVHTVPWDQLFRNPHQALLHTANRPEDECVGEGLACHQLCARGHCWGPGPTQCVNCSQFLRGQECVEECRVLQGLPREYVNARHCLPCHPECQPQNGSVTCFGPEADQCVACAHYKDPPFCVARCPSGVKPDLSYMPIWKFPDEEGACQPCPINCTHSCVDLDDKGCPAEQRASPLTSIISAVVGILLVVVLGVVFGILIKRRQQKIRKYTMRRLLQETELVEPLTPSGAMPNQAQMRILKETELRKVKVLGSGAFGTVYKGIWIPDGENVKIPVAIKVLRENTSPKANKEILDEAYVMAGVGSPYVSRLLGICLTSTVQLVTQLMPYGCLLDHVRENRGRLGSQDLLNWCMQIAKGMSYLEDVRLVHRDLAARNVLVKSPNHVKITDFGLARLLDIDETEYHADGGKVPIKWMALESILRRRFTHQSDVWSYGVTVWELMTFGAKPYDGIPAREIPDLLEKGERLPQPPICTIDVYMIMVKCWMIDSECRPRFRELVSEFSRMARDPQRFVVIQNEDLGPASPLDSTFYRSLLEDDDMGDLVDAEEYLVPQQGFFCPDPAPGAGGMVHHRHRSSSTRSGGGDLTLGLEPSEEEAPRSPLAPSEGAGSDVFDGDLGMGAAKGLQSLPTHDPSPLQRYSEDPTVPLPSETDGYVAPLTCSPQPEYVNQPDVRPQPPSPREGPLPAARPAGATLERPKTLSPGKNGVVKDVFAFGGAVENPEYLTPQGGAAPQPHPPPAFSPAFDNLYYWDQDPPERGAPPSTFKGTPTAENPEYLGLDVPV

| SMILES | viability [1] [%] | Her2 level [2] | viability [3] | viability [4] | viability [5] | differential viability (reversal) ([6]; H69AR cells + 2 uM doxorubicin) | viability [6, 9] [%] | viability [6, 10] [%] | inhibition [7] | inhibition [8] |
| --- | --- | --- | --- | --- | --- | --- | --- | --- | --- | --- |
| Cc1ccccc1N1CC(c2nc3ccccc3[nH]2)CC1=O (stereo not given) | 102 | 91.5% (inactive) | 102% (inactive) | 87.7% (inactive) | 96.1% (inactive) | -0.615% (inactive) | 96.7 | 96.1 | -0.92% (inactive) | -5.71% (inactive) |
| COc1ccc2c(=O)c3c(=O)n(Cc4ccco4)c(-c4cc(OC)c(OC)c(OC)c4)nc3oc2c1 | 67 | 82.5% (inactive) | 67% (inactive) | 67.9% (inactive) | 36.1% (active) | -1.67% (inactive) | 37.8 | 36.1 | -2.53% (inactive) | -10% (inactive) |
| CN1CCN(C(=O)C2(NC(=O)Nc3cccc(F)c3)CCCCC2)CC1 | 81 | 97% (inactive) | 81% (inactive) | 97.4% (inactive) | 93.9% (inactive) | -9.36% (inactive) | 103 | 93.9 | -3.65% (inactive) | -3.02% (inactive) |
| Cc1[nH]n(C(N)=S)c(=O)c1C(c1ccccc1)C(C#N)C#N (stereo not given) | 96.5 | 152% (inactive) | 96.5% (inactive) | 70.8% (inactive) | 91.6% (inactive) | -0.72% (inactive) | 92.4 | 91.6 | 3.46% (inactive) | 20.2% (inactive) |
| COc1ccccc1-c1nnc(SCC(=O)N2CC(C)CC(C)C2)o1 (stereo not given) | 80.5 | 81.5% (inactive) | 80.5% (inactive) | 77.4% (inactive) | 78.1% (inactive) | -5.03% (inactive) | 83.2 | 78.1 | -5% (inactive) | -5% (inactive) |
| Cc1csc(NC(=O)CCS(=O)(=O)c2ccc(Br)cc2)n1 | 99.5 | 96.5% (inactive) | 99.5% (inactive) | 82.5% (inactive) | 73% (inactive) | -2.92% (inactive) | 75.9 | 73 | -0.81% (inactive) | 22.7% (inactive) |
| CCOC(=O)CSc1nn(C)c(=S)s1 | 97.5 | 106% (inactive) | 97.5% (inactive) | 73.2% (inactive) | 102% (inactive) | 7.25% (inactive) | 94.9 | 102 | -2.4% (inactive) | -1.5% (inactive) |
| O=C1CN(C(=O)COC(=O)C23CC4CC(CC(O)(C4)C2)C3)c2ccccc2N1 | 115 | 85.5% (inactive) | 115% (inactive) | 104% (inactive) | 96.6% (inactive) | 10.6% (inactive) | 86.1 | 96.6 | -7.97% (inactive) | 3.65% (inactive) |
| Cc1ccc(S(=O)(=O)N2CCN(C(=O)CN3CCOCC3)C2C(C)C)cc1 (stereo not given) | 99.5 | 102% (inactive) | 99.5% (inactive) | 102% (inactive) | 104% (inactive) | 9.15% (inactive) | 94.5 | 104 | -2.86% (inactive) | -2.54% (inactive) |
| COc1ccccc1OC(=O)c1ccc(SC)cc1OC | 83 | 88% (inactive) | 83% (inactive) | 98.4% (inactive) | 94.1% (inactive) | 2.65% (inactive) | 91.4 | 94.1 | 1.05% (inactive) | -5.97% (inactive) |
| N#Cc1cnn(Cc2ccc(Cl)cc2)c1N | 92 | 97.5% (inactive) | 92% (inactive) | 92.7% (inactive) | 95.4% (inactive) | 10.4% (inactive) | 84.9 | 95.4 | -7.03% (inactive) | -7.21% (inactive) |
| COC(=O)c1cc(Oc2ccc(C(=O)OC)cc2N)cc(C(=O)OC)c1 | 95 | 100% (inactive) | 95% (inactive) | 99.1% (inactive) | 96.5% (inactive) | -2.62% (inactive) | 99.2 | 96.5 | -1.32% (inactive) | -5.82% (inactive) |
| CCn1cc(C(=O)NCCN(C)CCc2ccccc2)c(=O)c2cc(S(=O)(=O)N(C)C)ccc21 | 90 | 106% (inactive) | 90% (inactive) | 75.9% (inactive) | 81.2% (inactive) | 1.48% (inactive) | 79.8 | 81.2 | -1.73% (inactive) | 12.6% (inactive) |
| CCN1CCN(CCNC(=O)c2cn(C(C)c3ccccc3F)nn2)CC1 (stereo not given) | 122 | 98.5% (inactive) | 122% (inactive) | 82.3% (inactive) | 96.4% (inactive) | 8.63% (inactive) | 87.8 | 96.4 | -2.73% (inactive) | -4.6% (inactive) |
| COc1ccccc1C(=O)Nc1nc2ccc(S(C)(=O)=O)cc2s1 | 89.5 | 78% (inactive) | 89.5% (inactive) | 93.5% (inactive) | 79.5% (inactive) | -6.1% (inactive) | 85.6 | 79.5 | 0.64% (inactive) | -1% (inactive) |

Reference: PubChem BioAssay
